Source: ChEMBL document CHEMBL2034932, “2-Anilino-4-(benzimidazol-2-yl)pyrimidines--a multikinase inhibitor scaffold with antiproliferative activity toward cancer cell lines” (Eur J Med Chem, 2012)
Activity calls are given as the source filed them. The rule behind the calls is not given here.

What was measured:
[1] = system: UACC-257; assay: Antiproliferative activity against human UACC257 cells after 48 hrs by SRB assay; format: functional; conditions: UACC-257, 48 h
Summary of the method: (§1)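 Run in the NCI screen of about 60 human tumour cell lines. Cells were exposed to compound for 48 h at five concentrations from 10^-8 to 10^-4 M, then fixed and stained for protein with sulforhodamine B. Absorbance was read at 515 nm. Percent growth was calculated from time-zero, untreated-control and treated readings, and replicate experiments were averaged.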

[2] = system: SNB-19; assay: Antiproliferative activity against human SNB19 cells after 48 hrs by SRB assay; format: functional; conditions: SNB-19, 48 h; summary of the method: as §1
[3] = system: OVCAR-3; assay: Antiproliferative activity against human OVCAR3 cells after 48 hrs by SRB assay; format: functional; conditions: OVCAR-3, 48 h; summary of the method: as §1
[4] = system: MCF7; assay: Antiproliferative activity against human MCF7 cells after 48 hrs by SRB assay; format: functional; conditions: MCF7, 48 h; summary of the method: as §1
[5] = system: MDA-MB-435; assay: Antiproliferative activity against human MDA-MB-435 cells after 48 hrs by SRB assay; format: functional; conditions: MDA-MB-435, 48 h; summary of the method: as §1
[6] = system: CAKI-1; assay: Antiproliferative activity against human CAKI-1 cells after 48 hrs by SRB assay; format: functional; conditions: CAKI-1, 48 h; summary of the method: as §1
[7] = system: EKVX; assay: Antiproliferative activity against human EKVX cells after 48 hrs by SRB assay; format: functional; summary of the method: as §1
[8] = system: SW-620; assay: Antiproliferative activity against human SW620 cells after 48 hrs by SRB assay; format: functional; conditions: SW-620, 48 h; summary of the method: as §1
[9] = system: TK-10; assay: Antiproliferative activity against human TK10 cells after 48 hrs by SRB assay; format: functional; conditions: TK-10, 48 h; summary of the method: as §1
[10] = system: HT-29; assay: Antiproliferative activity against human HT-29 cells after 48 hrs by SRB assay; format: functional; conditions: HT-29, 48 h; summary of the method: as §1
[11] = molecular target: T1, Focal adhesion kinase 1 (Homo sapiens, UniProt Q05397); assay: Inhibition of recombinant FAK using poly(Glu,Tyr)4 as substrate assessed as inhibition of [33P]Phosphate incorporation into substrate at <10 uM after 80 mins by scintillation counting
Summary of the method: (§2)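 FAK and VEGF-R2 were each tested as recombinant kinase with poly(Glu,Tyr)4:1 substrate at 125 ng/50 µL and [33P]-ATP (about 5×10^5 cpm/well). Buffer was 60 mM HEPES-NaOH pH 7.5 with 3 mM MgCl2 and 3 mM MnCl2. Reactions ran 80 min at 30 °C and were quenched with 2% phosphoric acid and washed with 0.9% NaCl. Scintillation counts were normalised between no-enzyme and uninhibited controls.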
Target sequence in this assay (Q05397 2-1052 limits assumed): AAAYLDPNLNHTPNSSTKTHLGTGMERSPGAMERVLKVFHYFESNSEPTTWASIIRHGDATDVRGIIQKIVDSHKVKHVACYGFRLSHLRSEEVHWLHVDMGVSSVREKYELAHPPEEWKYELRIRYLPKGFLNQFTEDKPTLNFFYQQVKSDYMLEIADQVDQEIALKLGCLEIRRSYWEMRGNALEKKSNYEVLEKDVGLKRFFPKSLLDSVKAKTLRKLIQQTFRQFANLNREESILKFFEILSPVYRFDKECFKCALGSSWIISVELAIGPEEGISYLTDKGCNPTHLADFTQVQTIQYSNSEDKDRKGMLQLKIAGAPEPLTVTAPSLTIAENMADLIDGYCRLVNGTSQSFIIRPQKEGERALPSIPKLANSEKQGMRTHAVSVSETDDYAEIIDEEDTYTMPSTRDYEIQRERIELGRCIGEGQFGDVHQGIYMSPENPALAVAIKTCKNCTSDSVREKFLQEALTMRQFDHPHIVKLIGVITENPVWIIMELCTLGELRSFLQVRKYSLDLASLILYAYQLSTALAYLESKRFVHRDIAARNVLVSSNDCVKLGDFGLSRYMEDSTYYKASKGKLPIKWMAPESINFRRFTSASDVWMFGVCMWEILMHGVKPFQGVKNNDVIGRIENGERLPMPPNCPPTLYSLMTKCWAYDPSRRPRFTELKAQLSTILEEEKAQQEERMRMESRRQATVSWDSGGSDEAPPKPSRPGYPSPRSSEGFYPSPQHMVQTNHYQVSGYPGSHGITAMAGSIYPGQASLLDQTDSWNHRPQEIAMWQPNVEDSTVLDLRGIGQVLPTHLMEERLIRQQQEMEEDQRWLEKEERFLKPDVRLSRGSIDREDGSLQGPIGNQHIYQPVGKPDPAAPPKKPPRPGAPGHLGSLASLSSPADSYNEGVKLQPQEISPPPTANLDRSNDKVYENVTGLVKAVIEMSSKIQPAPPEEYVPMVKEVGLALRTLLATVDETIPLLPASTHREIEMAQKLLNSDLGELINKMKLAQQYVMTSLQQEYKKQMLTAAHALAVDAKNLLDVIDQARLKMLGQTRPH

[12] = molecular target: T2, RAC-alpha serine/threonine-protein kinase (Homo sapiens, UniProt P31749); assay: Inhibition of recombinant AKT1 using GSK3 as substrate assessed as inhibition of [33P]Phosphate incorporation into substrate at <10 uM after 80 mins by scintillation counting
Summary of the method: (§3)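 Recombinant AKT1 was assayed radiometrically with [33P]-ATP (about 5×10^5 cpm/well) and GSK3(14-27) substrate at 2000 ng/50 µL. Buffer was 60 mM HEPES-NaOH pH 7.5 with 3 mM MgCl2 and 3 mM MnCl2, and compound was added in 10% DMSO. After 80 min at 30 °C the reaction was stopped with 2% phosphoric acid, washed with 0.9% NaCl and 33P incorporation counted by scintillation. Residual activity was set against no-enzyme and no-inhibitor controls.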

[13] = molecular target: T3, Vascular endothelial growth factor receptor 2 (Homo sapiens, UniProt P35968); assay: Inhibition of recombinant VEGFR2 using poly(Glu,Tyr)4 as substrate assessed as inhibition of [33P]Phosphate incorporation into substrate at <10 uM after 80 mins by scintillation counting; summary of the method: as §2
[14] = molecular target: T4, NUAK family SNF1-like kinase 1 (Homo sapiens) (UniProt O60285); assay: Inhibition of recombinant ARK5 at <10 uM by radiometric kinase assay
T4 sequence (whole entry): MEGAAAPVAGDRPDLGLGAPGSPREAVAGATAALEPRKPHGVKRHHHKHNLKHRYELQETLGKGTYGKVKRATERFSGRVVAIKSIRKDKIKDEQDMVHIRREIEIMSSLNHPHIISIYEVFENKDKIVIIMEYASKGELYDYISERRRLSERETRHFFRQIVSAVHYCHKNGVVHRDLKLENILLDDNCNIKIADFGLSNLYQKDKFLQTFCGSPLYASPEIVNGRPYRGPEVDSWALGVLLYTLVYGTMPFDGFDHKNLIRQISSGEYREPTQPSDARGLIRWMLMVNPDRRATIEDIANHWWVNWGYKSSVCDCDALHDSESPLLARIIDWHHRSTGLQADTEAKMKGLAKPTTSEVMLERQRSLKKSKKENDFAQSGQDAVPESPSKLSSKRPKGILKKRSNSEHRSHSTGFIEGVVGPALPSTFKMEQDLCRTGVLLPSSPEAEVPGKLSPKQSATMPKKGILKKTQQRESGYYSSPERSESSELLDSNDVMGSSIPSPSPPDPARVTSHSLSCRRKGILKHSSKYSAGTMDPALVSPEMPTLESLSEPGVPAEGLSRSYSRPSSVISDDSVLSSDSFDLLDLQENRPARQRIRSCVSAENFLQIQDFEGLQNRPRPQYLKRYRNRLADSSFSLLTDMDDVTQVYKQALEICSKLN
Summary of the method: (§4)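 Recombinant kinases were tested in a radiometric 33P-ATP assay in 60 mM HEPES-NaOH pH 7.5 with 3 mM MgCl2 and 3 mM MnCl2, with compound added in 10% DMSO. Incubation was 80 min at 30 °C, stopped with 2% phosphoric acid and washed. 33P incorporation was scintillation-counted, and activity was scaled between no-enzyme and no-inhibitor controls.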

[15] = molecular target: Insulin-like growth factor 1 receptor (Homo sapiens) (UniProt P08069); assay: Inhibition of recombinant IGF1R at <10 uM by radiometric kinase assay; summary of the method: as §4
[16] = molecular target: Proto-oncogene tyrosine-protein kinase Src (Homo sapiens) (UniProt P12931); assay: Inhibition of recombinant SRC at <10 uM by radiometric kinase assay; summary of the method: as §4
[17] = molecular target: T3, Vascular endothelial growth factor receptor 2; assay: Inhibition of recombinant VEGFR2 using poly(Glu,Tyr)4 as substrate assessed as inhibition of [33P]Phosphate incorporation into substrate after 80 mins by scintillation counting
[18] = molecular target: Hepatocyte growth factor receptor (Homo sapiens) (UniProt P08581); assay: Inhibition of recombinant MET at <10 uM by radiometric kinase assay; summary of the method: as §4
[19] = molecular target: T5, Serine/threonine-protein kinase PLK1 (Homo sapiens, UniProt P53350); assay: Inhibition of recombinant PLK1 using RBERCHKtide as substrate assessed as inhibition of [33P]Phosphate incorporation into substrate at <10 uM after 80 mins by scintillation counting
Summary of the method: (§5)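 PLK1 (recombinant) was phosphorylating RBER-CHKtide at 2000 ng/50 µL with [33P]-ATP (about 5×10^5 cpm/well). Buffer was 60 mM HEPES-NaOH pH 7.5 with 3 mM MgCl2 and 3 mM MnCl2. After 80 min at 30 °C, 2% phosphoric acid stopped the reaction and wells were washed with saline. Incorporated 33P was counted, with residual activity relative to enzyme-free and inhibitor-free controls.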

[20] = molecular target: T1, Focal adhesion kinase 1; assay: Inhibition of recombinant FAK using poly(Glu,Tyr)4 as substrate assessed as inhibition of [33P]Phosphate incorporation into substrate after 80 mins by scintillation counting
[21] = molecular target: Tyrosine-protein kinase receptor UFO (Homo sapiens) (UniProt P30530); assay: Inhibition of recombinant AXL at <10 uM by radiometric kinase assay; summary of the method: as §4
[22] = molecular target: Serine/threonine-protein kinase N1 (Homo sapiens) (UniProt Q16512); assay: Inhibition of recombinant PRK1 at <10 uM by radiometric kinase assay; summary of the method: as §4
[23] = molecular target: T6, Aurora kinase B (Homo sapiens, UniProt Q96GD4); assay: Inhibition of recombinant Aurora B using tetra(LRRWSLG) as substrate assessed as inhibition of [33P]Phosphate incorporation into substrate at <10 uM after 80 mins by scintillation counting
Summary of the method: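 Recombinant Aurora B was assayed with [33P]-ATP (about 5×10^5 cpm/well) and tetra(LRRWSLG) substrate at 500 ng/50 µL. Buffer was 60 mM HEPES-NaOH pH 7.5 with 3 mM MgCl2 and 3 mM MnCl2. Incubation ran 80 min at 30 °C and was stopped with 2% phosphoric acid, then washed with saline. Bound 33P was counted by scintillation, with activity normalised to no-enzyme (0%) and no-inhibitor (100%) controls.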

[24] = molecular target: T2, RAC-alpha serine/threonine-protein kinase; assay: Inhibition of recombinant AKT1 using GSK3 as substrate assessed as inhibition of [33P]Phosphate incorporation into substrate after 80 mins by scintillation counting
Summary of the method: as §3, with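 “scintillation.” for “scintillation. Residual activity was set against no-enzyme and no-inhibitor controls.”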

[25] = molecular target: T5, Serine/threonine-protein kinase PLK1; assay: Inhibition of recombinant PLK1 using RBERCHKtide as substrate assessed as inhibition of [33P]Phosphate incorporation into substrate after 80 mins by scintillation counting; summary of the method: as §5
[26] = molecular target: T6, Aurora kinase B; assay: Inhibition of recombinant Aurora B using tetra(LRRWSLG) as substrate assessed as inhibition of [33P]Phosphate incorporation into substrate after 80 mins by scintillation counting

Chain of Hepatocyte growth factor receptor (Homo sapiens) (P08581 whole entry): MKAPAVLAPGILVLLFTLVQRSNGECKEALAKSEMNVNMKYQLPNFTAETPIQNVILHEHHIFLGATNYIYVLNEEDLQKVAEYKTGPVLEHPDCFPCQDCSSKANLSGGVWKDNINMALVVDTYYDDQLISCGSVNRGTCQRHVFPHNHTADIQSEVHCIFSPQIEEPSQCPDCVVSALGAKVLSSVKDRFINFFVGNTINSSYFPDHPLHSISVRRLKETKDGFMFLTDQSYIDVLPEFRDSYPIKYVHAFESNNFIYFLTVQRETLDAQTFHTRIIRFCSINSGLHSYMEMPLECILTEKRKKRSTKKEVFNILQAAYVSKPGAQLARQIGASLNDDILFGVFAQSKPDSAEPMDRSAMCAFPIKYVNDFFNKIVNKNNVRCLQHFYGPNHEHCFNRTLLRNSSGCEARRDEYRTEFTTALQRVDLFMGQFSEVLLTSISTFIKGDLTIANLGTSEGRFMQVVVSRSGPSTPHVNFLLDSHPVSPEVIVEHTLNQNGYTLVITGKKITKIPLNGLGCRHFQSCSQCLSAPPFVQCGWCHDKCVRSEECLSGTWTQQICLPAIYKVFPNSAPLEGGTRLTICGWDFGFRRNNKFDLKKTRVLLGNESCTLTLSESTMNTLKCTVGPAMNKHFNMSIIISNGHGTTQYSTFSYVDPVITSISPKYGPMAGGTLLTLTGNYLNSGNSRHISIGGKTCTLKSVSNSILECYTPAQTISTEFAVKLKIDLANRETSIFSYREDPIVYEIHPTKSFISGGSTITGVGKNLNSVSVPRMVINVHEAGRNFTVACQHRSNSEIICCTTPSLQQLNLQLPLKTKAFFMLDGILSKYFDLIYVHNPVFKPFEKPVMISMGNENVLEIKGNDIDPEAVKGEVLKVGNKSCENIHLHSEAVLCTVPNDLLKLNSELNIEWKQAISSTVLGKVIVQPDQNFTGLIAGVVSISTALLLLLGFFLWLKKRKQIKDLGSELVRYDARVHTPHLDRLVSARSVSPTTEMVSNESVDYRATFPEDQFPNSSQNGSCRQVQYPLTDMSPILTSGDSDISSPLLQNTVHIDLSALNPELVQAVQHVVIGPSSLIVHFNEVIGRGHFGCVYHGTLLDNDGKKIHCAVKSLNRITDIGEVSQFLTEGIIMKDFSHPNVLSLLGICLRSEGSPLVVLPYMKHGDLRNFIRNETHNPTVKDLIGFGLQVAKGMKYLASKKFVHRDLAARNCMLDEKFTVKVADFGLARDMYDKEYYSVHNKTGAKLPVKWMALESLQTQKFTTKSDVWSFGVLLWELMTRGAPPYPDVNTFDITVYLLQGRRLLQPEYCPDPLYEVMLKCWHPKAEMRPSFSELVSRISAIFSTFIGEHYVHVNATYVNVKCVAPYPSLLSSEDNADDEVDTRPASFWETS
Chain of Proto-oncogene tyrosine-protein kinase Src (Homo sapiens) (P12931 2-536 limits assumed): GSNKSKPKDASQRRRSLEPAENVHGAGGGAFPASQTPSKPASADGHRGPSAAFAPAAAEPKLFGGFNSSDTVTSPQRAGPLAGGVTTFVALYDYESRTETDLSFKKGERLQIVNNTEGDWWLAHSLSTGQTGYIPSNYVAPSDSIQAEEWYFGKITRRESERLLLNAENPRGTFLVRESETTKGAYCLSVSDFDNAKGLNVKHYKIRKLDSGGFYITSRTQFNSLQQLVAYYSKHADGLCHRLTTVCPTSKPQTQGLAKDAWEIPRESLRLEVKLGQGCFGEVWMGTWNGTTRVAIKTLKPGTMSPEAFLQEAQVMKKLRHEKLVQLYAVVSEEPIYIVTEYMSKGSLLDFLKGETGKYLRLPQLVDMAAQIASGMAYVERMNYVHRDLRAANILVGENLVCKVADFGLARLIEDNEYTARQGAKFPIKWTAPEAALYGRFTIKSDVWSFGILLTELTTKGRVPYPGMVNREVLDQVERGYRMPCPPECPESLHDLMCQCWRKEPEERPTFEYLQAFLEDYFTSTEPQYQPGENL
T3 sequence (P35968 whole entry): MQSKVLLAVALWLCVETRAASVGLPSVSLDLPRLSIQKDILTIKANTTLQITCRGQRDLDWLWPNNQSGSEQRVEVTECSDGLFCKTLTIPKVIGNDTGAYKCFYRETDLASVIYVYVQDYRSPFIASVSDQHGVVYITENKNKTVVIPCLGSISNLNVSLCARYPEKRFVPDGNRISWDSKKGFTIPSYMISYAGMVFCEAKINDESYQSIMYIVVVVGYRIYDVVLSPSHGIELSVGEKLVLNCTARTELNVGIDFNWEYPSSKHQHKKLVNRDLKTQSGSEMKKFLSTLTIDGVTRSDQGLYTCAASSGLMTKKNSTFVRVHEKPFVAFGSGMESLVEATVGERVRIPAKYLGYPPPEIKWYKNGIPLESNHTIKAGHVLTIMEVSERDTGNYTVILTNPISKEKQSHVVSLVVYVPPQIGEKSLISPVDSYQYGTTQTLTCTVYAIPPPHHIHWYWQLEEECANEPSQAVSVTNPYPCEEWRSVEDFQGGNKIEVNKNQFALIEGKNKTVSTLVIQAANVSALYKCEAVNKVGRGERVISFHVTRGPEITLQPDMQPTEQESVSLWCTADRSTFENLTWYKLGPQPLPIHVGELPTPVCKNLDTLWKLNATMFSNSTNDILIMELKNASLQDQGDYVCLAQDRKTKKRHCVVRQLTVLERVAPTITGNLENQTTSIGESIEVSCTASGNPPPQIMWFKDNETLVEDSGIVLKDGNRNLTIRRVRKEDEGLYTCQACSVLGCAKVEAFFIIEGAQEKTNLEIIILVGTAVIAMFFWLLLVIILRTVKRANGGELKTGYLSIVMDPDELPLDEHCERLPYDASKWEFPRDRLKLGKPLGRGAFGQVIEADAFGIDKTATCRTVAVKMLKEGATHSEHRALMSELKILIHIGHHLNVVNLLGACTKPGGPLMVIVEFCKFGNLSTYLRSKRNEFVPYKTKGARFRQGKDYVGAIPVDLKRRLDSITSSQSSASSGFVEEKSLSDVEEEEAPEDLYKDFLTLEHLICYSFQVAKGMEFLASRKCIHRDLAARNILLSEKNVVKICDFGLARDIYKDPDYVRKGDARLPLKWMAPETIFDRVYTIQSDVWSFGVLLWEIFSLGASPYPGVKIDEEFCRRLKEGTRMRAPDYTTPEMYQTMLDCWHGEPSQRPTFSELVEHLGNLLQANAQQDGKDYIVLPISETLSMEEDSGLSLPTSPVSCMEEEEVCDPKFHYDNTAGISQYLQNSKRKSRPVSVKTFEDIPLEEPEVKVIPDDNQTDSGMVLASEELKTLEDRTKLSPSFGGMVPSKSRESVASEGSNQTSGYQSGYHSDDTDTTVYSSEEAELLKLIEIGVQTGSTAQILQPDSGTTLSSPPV
T5 sequence (P53350 whole entry): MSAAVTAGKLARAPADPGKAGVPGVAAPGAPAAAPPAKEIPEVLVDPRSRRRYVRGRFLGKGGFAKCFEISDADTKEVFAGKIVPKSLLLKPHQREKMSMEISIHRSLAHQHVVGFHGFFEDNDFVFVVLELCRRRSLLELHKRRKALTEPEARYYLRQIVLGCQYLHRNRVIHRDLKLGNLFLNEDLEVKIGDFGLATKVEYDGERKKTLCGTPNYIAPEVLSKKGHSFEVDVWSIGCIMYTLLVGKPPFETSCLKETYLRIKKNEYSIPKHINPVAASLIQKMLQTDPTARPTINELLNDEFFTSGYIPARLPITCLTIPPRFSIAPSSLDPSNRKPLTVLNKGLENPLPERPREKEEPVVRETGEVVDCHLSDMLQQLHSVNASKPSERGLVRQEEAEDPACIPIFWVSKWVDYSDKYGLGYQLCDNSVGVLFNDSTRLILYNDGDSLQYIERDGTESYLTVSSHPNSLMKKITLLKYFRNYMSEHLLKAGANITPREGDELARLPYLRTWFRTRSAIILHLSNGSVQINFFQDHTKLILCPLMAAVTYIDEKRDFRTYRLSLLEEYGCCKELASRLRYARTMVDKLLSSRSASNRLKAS

Compound | inhibition [11] | inhibition [12] | inhibition [13] | inhibition [14] | inhibition [15] | inhibition [16] | IC50 [17] [µM] | inhibition [18] | inhibition [19] | IC50 [20] [µM] | inhibition [21] | inhibition [22] | inhibition [23] | IC50 [24] [µM] | IC50 [25] [µM] | IC50 [26] [µM] | other results
CCN(CC)CCNC(=O)c1c(C)[nH]c(/C=C2\C(=O)Nc3ccc(F)cc32)c1C [SUNITINIB] | – | – | – | – | – | – | – | – | – | – | – | – | – | – | – | – | GI50 [1]: 4 µM; GI50 [2]: 10 µM; GI50 [3]: 3.2 µM; GI50 [4]: 2 µM; GI50 [5]: 2 µM; GI50 [6]: 0.63 µM; GI50 [7]: 7.9 µM; GI50 [8]: 1.3 µM; GI50 [9]: 6.3 µM; GI50 [10]: 1.6 µM
Cc1ccc(Nc2nccc(-c3nc4ccccc4n3C)n2)cc1 | inactive | inactive | inactive | inactive | inactive | inactive | 25 | inactive | inactive | 58 | inactive | inactive | – | – | – | – | –
Cn1c(-c2ccnc(Nc3ccc(N4CCOCC4)cc3)n2)nc2ccccc21 | inactive | inactive | inactive | inactive | inactive | inactive | 69 | inactive | inactive | 24 | inactive | inactive | inactive | > 100 | > 100 | > 100 | –
Cn1c(=O)c2ccc(-c3nc4ccccc4n3C)nc2n(C)c1=O | inactive | inactive | inactive | inactive | inactive | inactive | 85 | inactive | inactive | 92 | inactive | inactive | – | – | – | – | –
Cn1c(-c2ccnc(Nc3ccc(Cl)cc3)n2)nc2ccccc21 | inactive | inactive | inactive | inactive | inactive | inactive | 38 | inactive | inactive | 69 | inactive | inactive | – | 41 | – | – | –
Cn1c(-c2ccnc(Nc3ccc(O)c(Cl)c3)n2)nc2ccccc21 | – | – | – | – | – | – | 7.5 | – | – | 10.4 | – | – | – | > 100 | 6 | 7 | –
Cn1c(-c2ccnc(Nc3cccc(O)c3)n2)nc2ccccc21 | – | – | – | – | – | – | 3.2 | – | – | 5.2 | – | – | – | > 100 | 3.7 | 5.5 | –
Cn1c(-c2ccnc(Nc3ccc(O)cc3)n2)nc2ccccc21 | – | – | – | – | – | – | 9.2 | – | – | 11.4 | – | – | – | > 100 | 12 | 11.1 | –
COc1ccc(Nc2nccc(-c3nc4ccccc4n3C)n2)cc1 | inactive | inactive | inactive | inactive | inactive | inactive | 44 | inactive | inactive | 27 | inactive | inactive | inactive | 75 | 15 | 62 | –
Cn1c(-c2ccnc(Nc3ccccc3)n2)nc2ccccc21 | inactive | inactive | inactive | inactive | inactive | inactive | 13.4 | inactive | inactive | 38 | inactive | inactive | inactive | > 100 | 60 | > 100 | –
CCOc1ccc(Nc2nccc(-c3nc4ccccc4n3C)n2)cc1 | inactive | inactive | inactive | inactive | inactive | inactive | > 100 | inactive | inactive | > 100 | inactive | inactive | inactive | > 100 | > 100 | > 100 | –
